According to ChEMBL document CHEMBL1139103, “Identification of novel glycine sulfonamide antagonists for the EP1 receptor” (Bioorg Med Chem Lett, 2007):
pIC50, pKi: −log10 of the molar value.

Assays:
[1] = target: T1, Prostaglandin E2 receptor EP1 subtype (Homo sapiens, UniProt P34995); test: Antagonist activity at human EP1 expressed in CHOK1 cells receptor assessed as inhibition of intracellular calcium mobilization by FLIPR assay; format: functional, cell-based, CHO-K1
T1 sequence (P34995 whole entry): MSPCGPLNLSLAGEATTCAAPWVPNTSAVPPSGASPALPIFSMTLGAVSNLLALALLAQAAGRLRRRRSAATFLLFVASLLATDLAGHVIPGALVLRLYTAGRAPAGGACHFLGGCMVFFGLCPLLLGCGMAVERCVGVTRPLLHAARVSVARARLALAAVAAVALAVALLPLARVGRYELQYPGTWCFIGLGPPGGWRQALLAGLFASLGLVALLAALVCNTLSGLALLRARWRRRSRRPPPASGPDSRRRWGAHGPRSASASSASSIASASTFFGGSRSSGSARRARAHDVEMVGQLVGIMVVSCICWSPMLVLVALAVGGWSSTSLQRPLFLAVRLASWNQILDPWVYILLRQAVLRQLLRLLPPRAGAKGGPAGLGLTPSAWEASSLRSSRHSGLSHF
Outline: (§1)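 Stable EP1- or EP3-transfected CHO-K1 whole cells loaded with calcium-sensitive dye Fluo-3; inhibition of PGE2-evoked intracellular Ca2+ mobilisation read on a fluorimetric imaging plate reader (FLIPR). IC50s converted to pKi. Means of at least two experiments unless specified.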

[2] = target: T1, Prostaglandin E2 receptor EP1 subtype; test: Displacement of [3H]PGE2 from EP1 expressed in CHO cells; format: cell-based
Outline: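 Membranes from stable EP1-transfected CHO-K1 cells incubated with compound and [3H]-PGE2 (3 nM final) for 30 min at 30 °C. Bound radioactivity counted by liquid scintillation. Means of at least four experiments.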

[3] = target: T1, Prostaglandin E2 receptor EP1 subtype; test: Antagonist activity at human EP1 receptor expressed in CHO cells receptor by […] reporter gene assay; format: functional, cell-based; conditions: read-out: pA2 (converted)
Outline: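 CHO cells stably co-transfected with NFAT reporter gene and human EP1 (pCIN3) were quiesced 24 h before assay. PGE2 concentration-response curves run without antagonist and with five antagonist concentrations, 4 h incubation, luciferase readout. Dose ratios from PGE2 EC50s; log(dose ratio − 1) vs log[antagonist] fitted by linear regression to give pA2 and slope.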

[4] = target: T2, Prostaglandin E2 receptor EP3 subtype (Homo sapiens, UniProt P43115); test: Antagonist activity at human EP3 expressed in CHOK1 cells receptor assessed as inhibition intracellular calcium mobilization by FLIPR assay; format: functional, cell-based, CHO-K1; outline: as §1
T2 sequence (P43115 whole entry): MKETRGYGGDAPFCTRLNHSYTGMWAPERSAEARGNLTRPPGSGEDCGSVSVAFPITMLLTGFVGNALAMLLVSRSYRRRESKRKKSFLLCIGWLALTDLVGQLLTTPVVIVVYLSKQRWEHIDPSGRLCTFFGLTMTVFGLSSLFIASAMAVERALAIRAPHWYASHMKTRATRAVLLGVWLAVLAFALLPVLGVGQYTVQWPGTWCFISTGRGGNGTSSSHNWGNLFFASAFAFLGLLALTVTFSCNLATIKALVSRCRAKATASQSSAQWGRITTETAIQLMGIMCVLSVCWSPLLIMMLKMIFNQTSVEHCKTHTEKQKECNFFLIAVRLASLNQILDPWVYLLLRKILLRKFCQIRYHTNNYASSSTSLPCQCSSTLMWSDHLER

Homo sapiens = species: Homo sapiens; test: Selectivity for EP1 receptor over EP3 receptor
Thromboxane A2 receptor = target: T3, Thromboxane A2 receptor (Homo sapiens, UniProt P21731); test: Inhibition of TP receptor
T3 sequence (P21731 whole entry): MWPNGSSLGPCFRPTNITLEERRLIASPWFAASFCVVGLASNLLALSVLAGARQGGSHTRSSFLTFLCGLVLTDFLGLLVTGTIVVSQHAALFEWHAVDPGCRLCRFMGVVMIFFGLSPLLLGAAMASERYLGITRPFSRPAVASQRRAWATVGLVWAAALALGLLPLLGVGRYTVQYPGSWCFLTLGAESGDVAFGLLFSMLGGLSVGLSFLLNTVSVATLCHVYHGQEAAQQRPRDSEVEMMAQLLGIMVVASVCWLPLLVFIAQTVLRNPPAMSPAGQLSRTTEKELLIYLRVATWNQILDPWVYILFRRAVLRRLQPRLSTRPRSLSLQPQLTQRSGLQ

[5] = target: Prostaglandin F2-alpha receptor (Homo sapiens, UniProt P43088); test: Inhibition of FP receptor
Prostaglandin F2-alpha receptor, sequence (P43088 whole entry): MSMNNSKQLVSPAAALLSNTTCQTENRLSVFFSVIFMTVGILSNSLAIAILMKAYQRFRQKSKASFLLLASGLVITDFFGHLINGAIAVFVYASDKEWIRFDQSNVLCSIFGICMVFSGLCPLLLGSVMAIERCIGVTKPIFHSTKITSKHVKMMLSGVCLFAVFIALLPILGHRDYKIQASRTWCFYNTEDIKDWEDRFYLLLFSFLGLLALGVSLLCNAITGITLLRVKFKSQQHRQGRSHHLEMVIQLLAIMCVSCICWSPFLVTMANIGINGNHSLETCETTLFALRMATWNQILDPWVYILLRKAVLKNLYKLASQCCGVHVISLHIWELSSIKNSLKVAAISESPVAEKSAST

Cytochrome P450 1A2 = target: T4, Cytochrome P450 1A2 (Homo sapiens, UniProt P05177); test: Inhibition of CYP1A2; format: ADME
T4 sequence (P05177 whole entry): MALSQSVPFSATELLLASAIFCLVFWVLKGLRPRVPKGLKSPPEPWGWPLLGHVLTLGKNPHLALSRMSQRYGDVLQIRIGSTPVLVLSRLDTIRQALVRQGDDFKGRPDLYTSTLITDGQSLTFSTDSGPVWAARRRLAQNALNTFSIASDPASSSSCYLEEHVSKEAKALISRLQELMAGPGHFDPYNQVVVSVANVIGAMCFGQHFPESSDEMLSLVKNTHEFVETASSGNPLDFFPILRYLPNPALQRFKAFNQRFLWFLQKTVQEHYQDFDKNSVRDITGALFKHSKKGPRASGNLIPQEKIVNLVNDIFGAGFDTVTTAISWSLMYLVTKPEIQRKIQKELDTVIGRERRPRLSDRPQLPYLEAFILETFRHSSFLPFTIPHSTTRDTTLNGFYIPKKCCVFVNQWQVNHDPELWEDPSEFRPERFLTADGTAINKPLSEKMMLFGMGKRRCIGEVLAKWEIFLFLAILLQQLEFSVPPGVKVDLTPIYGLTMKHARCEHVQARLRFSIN

Cytochrome P450 2C9 = Cytochrome P450 2C9 (Homo sapiens, UniProt P11712); test: Inhibition of CYP2C9; format: ADME
Cytochrome P450 2C9, sequence (P11712 whole entry): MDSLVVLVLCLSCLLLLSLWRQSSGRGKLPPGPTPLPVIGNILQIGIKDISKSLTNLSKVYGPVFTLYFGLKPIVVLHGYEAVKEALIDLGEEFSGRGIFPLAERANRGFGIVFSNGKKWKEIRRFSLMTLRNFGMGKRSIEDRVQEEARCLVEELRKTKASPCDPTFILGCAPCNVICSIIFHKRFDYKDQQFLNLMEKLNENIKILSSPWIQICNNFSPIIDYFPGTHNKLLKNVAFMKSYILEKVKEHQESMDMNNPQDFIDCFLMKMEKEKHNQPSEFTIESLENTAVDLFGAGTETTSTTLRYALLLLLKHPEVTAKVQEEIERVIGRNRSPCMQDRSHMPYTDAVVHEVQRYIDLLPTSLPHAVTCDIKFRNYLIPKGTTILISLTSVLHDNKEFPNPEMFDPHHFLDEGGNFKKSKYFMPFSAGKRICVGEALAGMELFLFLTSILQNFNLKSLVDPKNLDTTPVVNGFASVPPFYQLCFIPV

Cytochrome P450 2C19 = Cytochrome P450 2C19 (Homo sapiens, UniProt P33261); test: Inhibition of CYP2C19; format: ADME
Cytochrome P450 2C19, sequence (P33261 whole entry): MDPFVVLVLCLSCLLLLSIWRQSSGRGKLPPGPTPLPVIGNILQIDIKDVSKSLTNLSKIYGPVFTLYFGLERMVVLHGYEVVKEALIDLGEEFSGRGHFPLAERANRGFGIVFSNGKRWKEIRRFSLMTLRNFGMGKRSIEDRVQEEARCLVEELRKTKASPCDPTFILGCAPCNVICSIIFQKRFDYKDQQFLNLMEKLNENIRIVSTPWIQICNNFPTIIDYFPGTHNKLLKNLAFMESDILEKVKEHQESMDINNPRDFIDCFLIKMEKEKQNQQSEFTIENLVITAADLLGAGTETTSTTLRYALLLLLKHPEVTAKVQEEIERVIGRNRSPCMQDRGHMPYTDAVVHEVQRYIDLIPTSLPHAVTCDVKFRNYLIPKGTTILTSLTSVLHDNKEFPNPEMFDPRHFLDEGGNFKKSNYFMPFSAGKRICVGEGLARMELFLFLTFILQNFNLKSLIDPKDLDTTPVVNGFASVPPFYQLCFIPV

Cytochrome P450 2D6 = Cytochrome P450 2D6 (Homo sapiens, UniProt P10635); test: Inhibition of CYP2D6; format: ADME
Cytochrome P450 2D6, sequence (P10635 whole entry): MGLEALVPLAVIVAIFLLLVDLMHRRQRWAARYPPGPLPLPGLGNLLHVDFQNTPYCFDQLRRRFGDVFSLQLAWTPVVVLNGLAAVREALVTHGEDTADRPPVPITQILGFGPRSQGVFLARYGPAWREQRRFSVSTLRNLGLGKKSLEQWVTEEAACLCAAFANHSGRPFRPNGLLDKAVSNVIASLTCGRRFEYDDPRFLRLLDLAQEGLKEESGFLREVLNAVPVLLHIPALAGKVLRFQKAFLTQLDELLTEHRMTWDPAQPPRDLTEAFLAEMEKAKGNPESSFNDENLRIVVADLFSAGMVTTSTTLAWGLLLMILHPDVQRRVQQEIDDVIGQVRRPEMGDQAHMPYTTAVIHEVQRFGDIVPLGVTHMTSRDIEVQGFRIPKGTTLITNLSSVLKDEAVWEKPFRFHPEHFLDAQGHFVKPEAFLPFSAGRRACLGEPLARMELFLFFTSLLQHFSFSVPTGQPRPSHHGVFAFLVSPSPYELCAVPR

Cytochrome P450 3A4 = Cytochrome P450 3A4 (Homo sapiens, UniProt P08684); test: Inhibition of CYP3A4; format: ADME
Cytochrome P450 3A4, sequence (P08684 whole entry): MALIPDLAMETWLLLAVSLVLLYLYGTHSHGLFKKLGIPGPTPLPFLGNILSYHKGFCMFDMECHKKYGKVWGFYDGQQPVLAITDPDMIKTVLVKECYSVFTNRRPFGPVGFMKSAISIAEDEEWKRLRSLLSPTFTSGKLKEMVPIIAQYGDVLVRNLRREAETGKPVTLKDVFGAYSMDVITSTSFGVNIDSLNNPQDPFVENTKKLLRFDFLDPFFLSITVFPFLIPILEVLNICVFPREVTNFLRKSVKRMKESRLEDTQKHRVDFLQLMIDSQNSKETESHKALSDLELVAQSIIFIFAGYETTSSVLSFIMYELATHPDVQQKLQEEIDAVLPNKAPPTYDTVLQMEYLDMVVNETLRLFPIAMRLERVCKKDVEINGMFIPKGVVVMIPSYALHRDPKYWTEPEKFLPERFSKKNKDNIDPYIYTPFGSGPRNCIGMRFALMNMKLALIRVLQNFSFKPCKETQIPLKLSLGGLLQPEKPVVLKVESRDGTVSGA

pKi [1]	Structure (SMILES)	also measured
< 5.84	Cc1ccc(S(=O)(=O)N(CC(=O)NCc2ccc(Cl)cc2)c2ccccn2)cc1	pKi [2]: < 6.00
6.13	COc1ccc(CCNC(=O)CN(c2ccccc2C)S(=O)(=O)c2ccccc2)cc1OC	
< 5.80	COc1ccc(CCNC(=O)CN(c2ccc(F)cc2)S(=O)(=O)c2ccc(C)cc2)cc1OC	
6.62	CCc1ccccc1N(CC(=O)NCCc1ccc(OC)c(OC)c1)S(=O)(=O)c1cccc(C#N)c1	
5.78	CCc1ccccc1N(CC(=O)NCCc1ccc(OC)c(OC)c1)S(=O)(=O)c1cccc(C)c1	
7.16	CCc1ccccc1N(CC(=O)NCCc1ccc(OC)c(OC)c1)S(=O)(=O)c1ccc(OC(F)(F)F)cc1	
7.87	CCc1ccccc1N(CC(=O)NCCc1ccc(OC)c(OC)c1)S(=O)(=O)c1ccc(C)cc1	Kb [3]: 5.01 nM
< 5.84	Cc1ccc(S(=O)(=O)N(CC(=O)NCc2ccc(Cl)cc2)c2ncccc2C)cc1	pKi [2]: 6.10
7.18	COc1ccc(CCNC(=O)CN(c2ccccc2C)S(=O)(=O)c2ccc(C)cc2)c(F)c1OC	
7.41	COc1ccc(CCNC(=O)CN(c2ccccc2C)S(=O)(=O)c2ccc(C)cc2)cc1OC	
6.87	CCc1ccccc1N(CC(=O)NCc1ccccc1F)S(=O)(=O)c1ccc(C)cc1	
5.97	CCc1ccccc1N(CC(=O)NCc1ccccc1OC)S(=O)(=O)c1ccc(C)cc1	
7.05	Cc1ccc(S(=O)(=O)N(CC(=O)NCCc2ccc(NS(C)(=O)=O)cc2)c2ccccc2C)cc1	
< 5.84	Cc1ccc(S(=O)(=O)N(CC(=O)NCc2ccc(Cl)cc2)c2ccc(C)cn2)cc1	pKi [2]: < 6.00
6.23	Cc1ccc(S(=O)(=O)N(CC(=O)NCc2ccc(Cl)cc2)c2ccnn2C)cc1	pKi [2]: 6.40
7.94	CCc1ccccc1N(CC(=O)NCc1ccc(Cl)cc1)S(=O)(=O)c1ccc(C)cc1	pKi [4]: 6.10; Ratio pKi (Homo sapiens): 100; pIC50 (Thromboxane A2 receptor): < 5.00; pIC50 [5]: 5.38; pIC50 (Cytochrome P450 1A2): 4.50; pIC50 (Cytochrome P450 2C9): 5.20; pIC50 (Cytochrome P450 2C19): 5.70; pIC50 (Cytochrome P450 2D6): 4.00; pIC50 (Cytochrome P450 3A4): 6.60; pKi [2]: 8.00
7.54	CCc1ccccc1N(CC(=O)NCCc1ccc(OC)c(OC)c1)S(=O)(=O)c1ccc(Br)cc1	
6.37	CCc1ccccc1N(CC(=O)NCc1cccc(OC(F)(F)F)c1)S(=O)(=O)c1ccc(C)cc1	
6.77	CCc1ccccc1N(CC(=O)NCCc1ccc(OC)c(OC)c1)S(=O)(=O)c1ccc(OC)cc1	
< 5.84	Cc1ccc(S(=O)(=O)N(CC(=O)NCc2ccc(Cl)cc2)c2ccc(C)nc2)cc1	pKi [2]: < 6.00
7.89	COc1ccc(CCNC(=O)CN(c2cccc(C)c2C)S(=O)(=O)c2ccc(C)cc2)cc1OC	
5.87	Cc1ccc(S(=O)(=O)N(CC(=O)NCCc2ccccc2)c2ccccc2C)cc1	
< 5.95	COc1ccc(CCNC(=O)CN(c2ccc(C)cc2)S(=O)(=O)c2ccc(C)cc2)cc1OC	
6.77	COc1ccc(CCNC(=O)CN(c2ccccc2C)S(=O)(=O)c2ccc(C)cc2)cc1	
< 5.50	CCc1ccccc1N(CC(=O)NCCc1ccc(OC)c(OC)c1)S(=O)(=O)c1ccccc1C#N	
6.18	Cc1ccc(S(=O)(=O)N(CC(=O)NCCc2ccc(Cl)cc2)c2ccccc2C)cc1	

pKi [1]	Structure (SMILES)	also measured
6.17	Cc1ccc(S(=O)(=O)N(CC(=O)NCc2ccc(Cl)cc2)c2cccnc2C)cc1	pKi [2]: 6.70
6.86	CCc1ccccc1N(CC(=O)NCc1cccc(OC)c1)S(=O)(=O)c1ccc(C)cc1	pKi [2]: 7.10
6.69	Cc1ccc(S(=O)(=O)N(CC(=O)NCCc2cccc(O)c2)c2ccccc2C)cc1	
7.50	CCc1ccccc1N(CC(=O)NCCc1ccc(OC)c(OC)c1)S(=O)(=O)c1ccc(C#N)cc1	
6.15	CCc1ccccc1N(CC(=O)NCCc1ccc(OC)c(OC)c1)S(=O)(=O)c1cccc(OC(F)(F)F)c1	
7.21	COc1ccc(CCNC(=O)CN(c2cccc(Cl)c2)S(=O)(=O)c2ccc(C)cc2)cc1OC	
< 5.42	COc1ccc(CCNC(=O)CN(c2ccc(Br)cc2)S(=O)(=O)c2ccc(C)cc2)cc1OC	
6.68	CCc1ccccc1N(CC(=O)NCc1ccc(C(F)(F)F)cc1)S(=O)(=O)c1ccc(C)cc1	
7.14	CCn1nccc1N(CC(=O)NCc1ccc(Cl)cc1)S(=O)(=O)c1ccc(C)cc1	pKi [2]: 6.80
6.65	CCc1ccccc1N(CC(=O)NCc1ccccc1)S(=O)(=O)c1ccc(C)cc1	pKi [2]: 7.20
6.55	CCc1ccccc1N(CC(=O)NCc1ccc(OC)c(OC)c1)S(=O)(=O)c1ccc(C)cc1	pKi [2]: 7.60
< 5.84	Cc1ccc(S(=O)(=O)N(CC(=O)NCc2ccc(Cl)cc2)c2cccnc2)cc1	pKi [2]: < 6.00
7.21	COc1ccc(CCNC(=O)CN(c2cccc(C)c2)S(=O)(=O)c2ccc(C)cc2)cc1OC	
7.72	CCc1ccccc1N(CC(=O)NCCc1ccc(OC)c(OC)c1)S(=O)(=O)c1ccc(C(F)(F)F)cc1	
< 5.80	COc1ccc(N(CC(=O)NCCc2ccc(OC)c(OC)c2)S(=O)(=O)c2ccc(C)cc2)cc1	
6.23	COc1ccc(CCNC(=O)CN(c2ccccc2)S(=O)(=O)c2ccc(C)cc2)cc1OC	
5.85	CCc1ccccc1N(CC(=O)NCc1cccc(Cl)c1)S(=O)(=O)c1ccc(C)cc1	pKi [2]: 6.60
7.51	COc1ccc(CCNC(=O)CN(c2cccc(C(F)(F)F)c2)S(=O)(=O)c2ccc(C)cc2)cc1OC	
7.46	COc1ccc(CCNC(=O)CN(c2cccc(Br)c2)S(=O)(=O)c2ccc(C)cc2)cc1OC	
5.89	COc1ccc(CCNC(=O)CN(c2ccc(Cl)cc2)S(=O)(=O)c2ccc(C)cc2)cc1OC	
< 5.84	Cc1ccc(S(=O)(=O)N(CC(=O)NCc2ccc(Cl)cc2)c2cccc(C)n2)cc1	pKi [2]: < 6.00
6.78	CCc1ccccc1N(CC(=O)NCCc1ccc(OC)c(OC)c1)S(=O)(=O)c1ccccc1C	
7.45	CCc1ccccc1N(CC(=O)NCc1ccc(OC)cc1)S(=O)(=O)c1ccc(C)cc1	pKi [2]: 7.60
8.43	CNS(=O)(=O)c1cc(CCNC(=O)CN(c2ccccc2C)S(=O)(=O)c2ccc(C)cc2)ccc1O	
7.64	CCc1ccccc1N(CC(=O)NCc1ccc(Br)cc1)S(=O)(=O)c1ccc(C)cc1	
5.70	CCc1ccccc1N(CC(=O)NCCc1ccc(OC)c(OC)c1)S(=O)(=O)c1ccccc1Cl	
